In the library only some 4.7% were active in any assay of this set; here they are far more common.
MrgX1 agonist: agonists of human MrgX1 receptor, primary screen, HEK293 cells, Fluo-4 calcium flux; Fluo-4 calcium fluorescence, agonist mode; active compounds read high; B-score at 10 µM; hit rate 0.44% among 310,000; AID 588627, 2011;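 active = calcium response B-score plate-corrected fluorescence ratio at least 3 library SD, with starting fluorescence B-score inside 5 SD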
Target sequence (Q96LB2 whole entry, looked up): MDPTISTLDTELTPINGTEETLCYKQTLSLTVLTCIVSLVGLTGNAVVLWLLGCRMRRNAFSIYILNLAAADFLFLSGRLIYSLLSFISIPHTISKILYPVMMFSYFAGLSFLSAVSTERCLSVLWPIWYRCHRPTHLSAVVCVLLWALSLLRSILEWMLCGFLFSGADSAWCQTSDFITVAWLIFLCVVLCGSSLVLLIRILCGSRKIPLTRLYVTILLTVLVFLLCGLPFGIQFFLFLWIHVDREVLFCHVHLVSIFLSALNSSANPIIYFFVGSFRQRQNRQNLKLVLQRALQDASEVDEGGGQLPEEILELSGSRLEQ
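Material – MrgX1-expressing HEK293 cells · Input – 15,000 cells seeded per well · Dosing – compound as first of three additions · Times – overnight seeding, then 1 h dark dye loading · Measured by – kinetic Fluo-4 NW fluorescence of intracellular calcium · Read-out – B-scored fluorescence response ratio · Benchmarks – positive and negative control wells on each plate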
MrgX1 antag: antagonists of human MrgX1 receptor, primary screen, HEK293 cells, Fluo-4 calcium flux | B-score at 10 µM | hit rate 1.3% among 310,000 | BAM8-22 antagonism; active compounds read low | Mas-related G-protein coupled receptor member X1 (Homo sapiens), Q96LB2;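 active = calcium-response B-score plate-corrected more than 3 library SD below zero, starting fluorescence within 5 deviations, no agonist response on first addition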;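 note: peak minus trough fluorescence over baseline after final BAM8-22 challenge near maximal dose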
RGS4 act: RGS4 potentiators or activators, primary screen, cell-based, HEK293 M3R inducible RGS4, calcium flux; AID 463111, 2010; hit rate 0.92% among 310,000; B-score at 10 µM; carbachol calcium flux Fluo4; active compounds read low;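 active = B-score of the integrated calcium signal more than 4 SD below the library mean, with starting fluorescence not abnormally high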;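 note: negative B-score means reduced calcium response which marks RGS4 activation or potentiation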
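Detection: kinetic calcium fluorescence imaging with Fluo4-AM dye, 2 µM / Material: HEK293 cells with stable M3R and inducible RGS4 / Schedule: recording 10 s baseline at 1 Hz, 100 s post-agonist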
KCC2 mod: KCC2 cotransporter modulators, thallium flux, primary screen, cell-based, HEK293 KCC2, FluoZin-2 fluorescence, MLSMR; KCC2 cells, thallium flux FluoZin-2 fluorescence; hit rate 2.2% among 190,000; B-score of Tl+ flux slope (higher = more flux/activation; lower = inhibition) at 10 µM;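 active = thallium flux slope and its plate-corrected score both differing from the plate sample mean at a set confidence after two filtering rounds, in either direction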;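 note: slope of fluorescence scaled to starting intensity during 10 to 20 s after thallium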
MrgX1 allo act: positive allosteric modulators of MrgX1, primary screen, HEK293 cells, Fluo-4 calcium flux | Mas-related G-protein coupled receptor member X1 (Homo sapiens), Q96LB2 | FDSS; active compounds read high | B-score at 10 µM | hit rate 0.63% among 310,000;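 active = plate-corrected calcium response at least 3 library SD above typical, normal starting fluorescence, not activating the receptor alone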;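 note: compound read alongside a low EC10 to EC30 dose of BAM8-22 agonist; peak minus trough fluorescence over baseline measured at the second addition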
RGS4 block: RGS4 inhibitors, primary screen, cell-based, HEK293 M3R inducible RGS4, calcium flux; B-score at 10 µM; Regulator of G-protein signaling 4 (Homo sapiens), P49798; AID 463165, 2010; Fluo-4 calcium flux; active compounds read high; triggered by carbachol at its EC20; hit rate 0.45% among 310,000;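 active = B-score, a plate-corrected calcium signal, over three deviations above library mean, with baseline fluorescence within five deviations of library mean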;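 note: RGS4 expression induced by doxycycline in cells with stable M3 receptor; B-score is computed from the integrated fluorescence ratio over baseline after carbachol; higher B-score means a larger calcium signal and so more RGS4 inhibition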
Target sequence (P49798 whole entry, looked up): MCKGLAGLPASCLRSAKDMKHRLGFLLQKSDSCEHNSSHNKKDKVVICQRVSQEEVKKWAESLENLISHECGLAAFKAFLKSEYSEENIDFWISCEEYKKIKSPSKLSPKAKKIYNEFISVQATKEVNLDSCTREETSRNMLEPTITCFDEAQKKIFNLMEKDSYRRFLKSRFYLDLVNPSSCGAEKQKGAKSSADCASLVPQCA
* marks the source's active call; other numbers are inactive results; i = inactive; x = not tested or not shown.

SMILES	MrgX1 agonist	MrgX1 antag	RGS4 act	KCC2 mod	MrgX1 allo act	RGS4 block
COc1cc(/C=C2\SC(=S)N(NS(=O)(=O)c3ccccc3)C2=O)cc(OC)c1OC	i	i	i	0.357	i	i
Cc1c(Br)c([N+](=O)[O-])nn1CC(=O)NCc1cccs1	i	-4.8*	i	0.08	i	i
CCn1c(SC)nnc1C1CCCN(CC(=O)Nc2ccccc2N2CCOCC2)C1 (centres undefined)	i	i	i	x	i	i
CC(C)c1ccc(N2C=Nc3ccc(C(C)C)cc3C2)cc1	i	i	-7.53*	0.0305	i	i
Cc1cc([N+](=O)[O-])ccc1N1C(=O)c2ccc(C(=O)Nc3ccccc3C(=O)O)cc2C1=O	i	i	i	x	i	i
O=C(CN(Cc1ccco1)C(=O)CNS(=O)(=O)c1ccc(F)cc1)NCc1ccco1	i	i	i	x	i	i
CN(CCOc1ccc(Cl)cc1)C(=O)CN1C(=O)NC2(CCCC2)C1=O	i	i	i	x	i	i
c1ccc(-n2cnc3cc(NCc4ccccn4)ccc32)cc1	i	i	i	-0.0111	i	i
CCC(C)(C)NC(=O)C(c1ccc(F)cc1)N(Cc1cccs1)C(=O)c1cnccn1 (centres undefined)	i	-5.32*	i	0.711	i	i
COc1cc(/C=C/C(=O)NCCc2ccc(S(N)(=O)=O)cc2)ccc1OCC#N	i	i	i	0.481	11.7*	i
CC1(C)C(=O)OC(c2cccn2-c2ccc([N+](=O)[O-])cc2)C(C)(C)C1=O (centres undefined)	i	-5.05*	i	-0.394	i	i
CSCc1nnc(NC(=O)c2ccc(S(=O)(=O)N(CC(C)C)CC(C)C)cc2)o1	x	x	i	2.57	x	i
COc1ccc(CN2C(=NC(=O)c3ccccc3)SC3CS(=O)(=O)CC32)cc1 (centres undefined)	i	i	i	x	i	i
N#C/C(C(N)=O)=c1/ccc2c(c1)N1C3=C(CCCC3)CC3CCCCC31N=2 (centres undefined)	i	i	-8.76*	0.0301	i	i
C/C(=C\C(=O)c1ccc(Br)cc1)Nc1cccc(Cl)c1	i	i	-8.09*	x	i	i
Cc1ccc(C2NC(c3ccc(C)cc3)C(C)C(=NO)C2C)cc1 (centres undefined)	i	i	i	x	11.6*	i
O=[N+]([O-])/C=C/c1cc2ccccc2[nH]1	41.4*	i	i	-1.16	i	i
CCn1c(SCC(=O)N2CCCC2)nc2c(c1=O)SCC2	i	i	i	x	i	i
COCCN=c1scc(-c2ccco2)n1/N=C/c1ccc(O)c(O)c1O	i	i	x	-0.0781	i	x
Cc1cc(C)c(-c2csc(NC(=O)c3cc([N+](=O)[O-])ccc3N3CCOCC3)n2)c(C)c1	i	i	-7.89*	-0.696	i	i
COc1ccc(-c2nnc(Nc3nc4c(OC)cccc4s3)o2)cc1	i	i	i	9.51*	i	i
CCn1c(SCC(=O)NC2CCS(=O)(=O)C2)nnc1-c1ccccc1 (centres undefined)	i	i	i	0.00829	i	i
COC(=O)c1ccc(Oc2c(Cl)cccc2[N+](=O)[O-])cc1	i	i	i	-0.326	8.57*	i
COc1ccc(-c2ccc(SCC(=O)Nc3cc(C)on3)nn2)cc1OC	i	i	i	-1.9	i	i
O=c1c2ccccc2[nH]c(=S)n1CCN1CCN(Cc2ccccc2)CC1	i	i	i	15.2*	i	i
SMILES	MrgX1 agonist	MrgX1 antag	RGS4 act	KCC2 mod	MrgX1 allo act	RGS4 block
COc1ccc(CCn2nc(C)c([N+](=O)[O-])c2C)cc1	i	-6.51*	i	x	i	i
CC(C)(C)NC(=O)Cn1c(=O)oc2cc(S(=O)(=O)N3CCc4ccccc43)ccc21	i	i	i	0.369	i	i
CCC1Oc2ccccc2N(CC(=O)NCCCN2CCN(Cc3ccccc3)CC2)C1=O (centres undefined)	i	-5.32*	i	-0.168	i	i
CCC1=NN(C(=O)c2cccc(Br)c2)C(O)(c2ccc(Br)cc2)C1 (centres undefined)	i	i	i	6.46*	i	i
Cc1cccc(OCC(=O)Nc2cccc(C(=O)Nc3ccccc3C(=O)O)c2)c1	i	i	i	-4.82	i	i
O=C(OCC(=O)N(CCc1ccccc1)Cc1ccccc1)c1ccccc1O	i	i	i	x	i	i
c1ccc(CSc2nnc(-c3ccccc3)c(-c3ccccc3)n2)cc1	i	i	i	x	i	i
Cc1ccc(S(=O)(=O)Nc2ccc(C(=O)NCCCN3CCOCC3)cc2)cc1[N+](=O)[O-]	i	i	i	x	i	i
Cc1ccc(-c2nc(=O)[nH]c3ccc(Br)cc23)cc1	i	i	i	x	i	i
CCCCN1C(=O)/C(=C/C=C2\N(C)c3ccccc3C2(C)C)SC1=S	i	-15*	i	-0.132	i	i
CCCN1C(=O)/C(=C/c2c(NCCCOC(C)C)nc3c(C)cccn3c2=O)SC1=S	i	-10.4*	i	-0.0627	i	i
COc1cc([N+](=O)[O-])cc(/C=N/NC(=O)c2cc(-c3ccccc3)nc3ccccc23)c1O	i	i	i	-0.984	9.97*	i
C=CCOc1ccc(/C=C2\SC(=S)N(NS(=O)(=O)c3ccc(C)cc3)C2=O)cc1	i	i	-7.03*	x	i	i
CCc1ccc(N2CCN(S(=O)(=O)CC34CCC(CC3=O)C4(C)C)CC2)cc1 (centres undefined)	i	i	i	x	i	i
Cn1cccc1/C=N/n1c(-c2ccc(Cl)cc2Cl)n[nH]c1=S	27*	i	i	x	i	i
CC(=O)c1cccc(NC(=S)NC(=O)c2ccc(Br)cc2)c1	i	i	i	1.51	i	i
COc1ccc(NC(=S)N2CCC(NC(=O)c3cccc(C)c3)CC2)cc1	i	i	i	x	i	i
Cc1ccccc1CNC(=O)CN(c1ccccc1Cl)S(C)(=O)=O	i	i	i	x	i	i
COc1ccccc1C(=O)COC(=O)c1ccccc1OCC(=O)Nc1ccc(SC(F)F)cc1	i	i	-7.85*	1.05	i	i
S=c1[nH]nc(-c2ccc(Cl)cc2Cl)n1-c1ccccc1	i	i	i	x	i	i
